Data reported in ChEMBL document CHEMBL4020823, “Highly Selective, Potent, and Oral mTOR Inhibitor for Treatment of Cancer as Autophagy Inducer” (J Med Chem, 2018).
Active and inactive are the calls of the source. No cut-off for these calls is given here.

What was measured:
HeLa [1] = assay: Induction of autophagy in human HeLa cells assessed as increase in LC3-2 level at 2 uM after 48 hrs by Western blot analysis; assay type: functional, cell-based
Summary of the method: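 Cells were treated for 48 h (2 days) with varying concentrations. Whole-cell lysates were immunoblotted for LC3B-II with β-actin as the internal control. Membranes were blocked in 5% skim milk, incubated with primary antibody overnight at 4 °C, then with peroxidase-conjugated secondary, and developed by ECL.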

HeLa [2] = assay: Growth inhibition of human HeLa cells after 72 hrs by CCK8 assay; assay type: functional, cell-based
Summary of the method: (§1)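 Cells were seeded at 2000–3000 per well and grown 24 h in serum-containing medium. They were then exposed to serially diluted compound for 72 h at 37 °C, 5% CO2. CCK8 reagent was added for 1–4 h and absorbance read at 450 nm. Inhibition = (AC − AS)/(AC − Ab) × 100%. IC50 is the average of at least three independent determinations.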

MDA-MB-231 [3] = assay: Induction of autophagy in human MDA-MB-231 cells assessed as increase in LC3-2 level at 0.5 uM after 48 hrs by Western blot analysis; assay type: functional, cell-based
Summary of the method: (§2)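 Cells treated with test agents at several concentrations for 2 days (48 h). LC3B-II detected by Western blot on lysates, with β-actin as internal control. Membranes blocked in 5% skim milk, primary antibodies at 4 °C overnight, peroxidase-conjugated anti-mouse or anti-rabbit IgG secondary, ECL detection.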

SiHa [4] = assay: Growth inhibition of human SiHa cells after 72 hrs by CCK8 assay; assay type: functional, cell-based; summary of the method: as §1
SiHa [5] = assay: Induction of autophagy in human SiHa cells assessed as increase in LC3-2 level at 1 uM after 48 hrs by Western blot analysis; assay type: functional, cell-based; summary of the method: as §2
MDA-MB-231 [6] = assay: Cell cycle arrest in human MDA-MB-231 cells assessed as accumulation at G0/G1 phase at 0.5 uM after 24 hrs by propidium iodide-staining based flow cytometric analysis; assay type: functional
Summary of the method: (§3)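 Cells were seeded at 5 × 10^5 cells/mL. At 24 h after plating they were treated with increasing concentrations for 24 h, washed in PBS, and fixed in ice-cold 70% ethanol for at least 24 h. They were stained with propidium iodide plus RNase A for 30 min at 37 °C and analysed by flow cytometry for phase distribution.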

MCF7 [7] = assay: Induction of autophagy in human MCF7 cells assessed as increase in LC3-2 level at 0.5 uM after 48 hrs by Western blot analysis; assay type: functional, cell-based; summary of the method: as §2
SiHa [8] = assay: Cell cycle arrest in human SiHa cells assessed as decrease in S-phase at 0.5 uM after 24 hrs by propidium iodide-staining based flow cytometric analysis; assay type: functional; summary of the method: as §3
SiHa [9] = assay: Cell cycle arrest in human SiHa cells assessed as accumulation at G0/G1 phase at 0.5 uM after 24 hrs by propidium iodide-staining based flow cytometric analysis; assay type: functional; summary of the method: as §3
T47D [10] = assay: Induction of autophagy in human T47D cells assessed as increase in LC3-2 puncta level at 0.5 uM after 48 hrs by immunofluorescence staining based microscopic analysis; assay type: functional, cell-based
Summary of the method: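 Cells seeded on glass coverslips in complete 1640 or DMEM and incubated with inhibitors at different concentrations for 48 h. Fixed in 4% paraformaldehyde, permeabilized with 0.15% Triton X-100, blocked in 4% BSA/PBS for 1 h at room temperature. Anti-LC3B (1:200) overnight, then FITC-conjugated secondary, DAPI nuclear stain. LC3B-II puncta viewed by fluorescence microscopy.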

OVCAR-5 = assay: Growth inhibition of human OVCAR5 cells after 72 hrs by CCK8 assay; assay type: functional, cell-based; conditions: OVCAR-5, 72 h; summary of the method: as §1
T47D [11] = assay: Antitumor activity against human T47D cells xenografted in BALB/c nude mouse assessed as decrease in tumor growth at 60 mg/kg, po administered via gavage after 3 weeks relative to control; assay type: functional; conditions: 504 h, read-out: TGI
NCI-H460 = assay: Growth inhibition of human H460 cells after 72 hrs by CCK8 assay; assay type: functional, cell-based; conditions: NCI-H460, 72 h; summary of the method: as §1
T47D [12] = assay: Growth inhibition of human T47D cells after 72 hrs by CCK8 assay; assay type: functional, cell-based; summary of the method: as §1
MCF7 [13] = assay: Cell cycle arrest in human MCF7 cells assessed as decrease in S-phase at 0.5 uM after 24 hrs by propidium iodide-staining based flow cytometric analysis; assay type: functional; summary of the method: as §3
HeLa [14] = assay: Cell cycle arrest in human HeLa cells assessed as decrease in S-phase at 1 uM after 24 hrs by propidium iodide-staining based flow cytometric analysis; assay type: functional; summary of the method: as §3
MDA-MB-231 [15] = assay: Cell cycle arrest in human MDA-MB-231 cells assessed as decrease in S-phase at 0.5 uM after 24 hrs by propidium iodide-staining based flow cytometric analysis; assay type: functional; summary of the method: as §3
MDA-MB-231 [16] = assay: Growth inhibition of human MDA-MB-231 cells after 72 hrs by CCK8 assay; assay type: functional, cell-based; conditions: MDA-MB-231, 72 h; summary of the method: as §1
T47D [17] = assay: Cell cycle arrest in human T47D cells assessed as decrease in S-phase at 0.5 uM after 24 hrs by propidium iodide-staining based flow cytometric analysis; assay type: functional; summary of the method: as §3
MCF7 [18] = assay: Cell cycle arrest in human MCF7 cells assessed as accumulation at G0/G1 phase at 0.5 uM after 24 hrs by propidium iodide-staining based flow cytometric analysis; assay type: functional; summary of the method: as §3
HeLa [19] = assay: Cell cycle arrest in human HeLa cells assessed as accumulation at G0/G1 phase at 1 uM after 24 hrs by propidium iodide-staining based flow cytometric analysis; assay type: functional; summary of the method: as §3
T47D [20] = assay: Cell cycle arrest in human T47D cells assessed as accumulation at G0/G1 phase at 0.5 uM after 24 hrs by propidium iodide-staining based flow cytometric analysis; assay type: functional; summary of the method: as §3
T47D [21] = assay: Induction of autophagy in human T47D cells assessed as increase in LC3-2 level at 0.5 uM after 48 hrs by Western blot analysis; assay type: functional, cell-based; summary of the method: as §2
MCF7 [22] = assay: Growth inhibition of human MCF7 cells after 72 hrs by CCK8 assay; assay type: functional, cell-based; conditions: MCF7, 72 h; summary of the method: as §1
T47D [23] = assay: Antitumor activity against human T47D cells xenografted in BALB/c nude mouse assessed as tumor weight at 60 mg/kg, po administered via gavage after 3 weeks (reference value: 1.23 g); assay type: functional
SK-OV-3 = assay: Growth inhibition of human SKOV3 cells after 72 hrs by CCK8 assay; assay type: functional, cell-based; conditions: SK-OV-3, 72 h; summary of the method: as §1

## CO[C@H]1C[C@@H]2CC[C@@H](C)[C@@](O)(O2)C(=O)C(=O)N2CCCC[C@H]2C(=O)O[C@H]([C@H](C)C[C@@H]2CC[C@@H](O)[C@H](OC)C2)CC(=O)[C@H](C)/C=C(\C)[C@@H](O)[C@@H](OC)C(=O)[C@H](C)C[C@H](C)/C=C/C=C/C=C/1C [SIROLIMUS]
HeLa [1]
  Activity: Active
HeLa [2]
  IC50: > 10 µM
MDA-MB-231 [3]
  Activity: Active
SiHa [4]
  IC50: 1.76 µM
SiHa [5]
  Activity: Active
MDA-MB-231 [6]
  Activity: Active
MCF7 [7]
  Activity: Active
SiHa [8]
  Activity: Active
SiHa [9]
  Activity: Active
T47D [10]
  Activity: Dose-dependent effect
OVCAR-5
  IC50: > 10 µM
T47D [11]
  inhibition in vivo at 60 mg/kg: 72.4%
NCI-H460
  IC50: > 10 µM
T47D [12]
  IC50: 1.58 µM
MCF7 [13]
  Activity: Active
HeLa [14]
  Activity: Active
MDA-MB-231 [15]
  Activity: Active
MDA-MB-231 [16]
  IC50: > 10 µM
T47D [17]
  Activity: Active
MCF7 [18]
  Activity: Active
HeLa [19]
  Activity: Active
T47D [20]
  Activity: Active
T47D [21]
  Activity: Active
MCF7 [22]
  IC50: 4.98 µM
T47D [23]
  Activity: 0.36 g
SK-OV-3
  IC50: > 10 µM
